Data from ChEMBL document CHEMBL1177758, “Anti-neuroinflammatory activity of 1,5-benzodiazepine derivatives” (Bioorg Med Chem Lett, 2010).
Activity calls are given as the source filed them. No cut-off for these calls is given here.

Columns and labels:
BV-2 [1] = assay: Antiinflammatory activity in mouse BV2 cells assessed as inhibition of LPS-induced NO production at 10 uM after 24 hrs by Griess reaction; format: functional; settings: BV-2, 24 h
How it was run: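 BV-2 microglial cells were activated with 100 ng/ml LPS for 24 h with compound at 10 µM. Medium nitrite was measured by Griess reaction. The value is mean inhibition of NO production relative to the LPS control, from three experiments.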

[2] = Cytotoxicity against mouse BV2 cells; format: cell-based, BV-2; settings: read-out: INH
How it was run: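 Viability of murine BV-2 microglia, stimulated with LPS at 100 ng/ml for 24 h with or without compound, was measured by MTT assay.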

BV-2 [3] = assay: Antiinflammatory activity in mouse BV2 cells assessed as inhibition of LPS-induced NO production after 24 hrs by Griess reaction; format: functional, cell-based; settings: BV-2, 24 h
How it was run: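 Murine BV-2 microglia stimulated with LPS at 100 ng/ml for 24 h with or without compound. Nitrite, a soluble oxidation product of NO, was measured in the culture medium by Griess reaction.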

[4] = biological target: T1, Nitric oxide synthase, inducible (Mus musculus) (UniProt P29477); assay: Inhibition of iNOS activity in LPS-stimulated mouse BV2 cells after 12 hrs; format: cell-based; settings: BV-2
T1 sequence (whole entry): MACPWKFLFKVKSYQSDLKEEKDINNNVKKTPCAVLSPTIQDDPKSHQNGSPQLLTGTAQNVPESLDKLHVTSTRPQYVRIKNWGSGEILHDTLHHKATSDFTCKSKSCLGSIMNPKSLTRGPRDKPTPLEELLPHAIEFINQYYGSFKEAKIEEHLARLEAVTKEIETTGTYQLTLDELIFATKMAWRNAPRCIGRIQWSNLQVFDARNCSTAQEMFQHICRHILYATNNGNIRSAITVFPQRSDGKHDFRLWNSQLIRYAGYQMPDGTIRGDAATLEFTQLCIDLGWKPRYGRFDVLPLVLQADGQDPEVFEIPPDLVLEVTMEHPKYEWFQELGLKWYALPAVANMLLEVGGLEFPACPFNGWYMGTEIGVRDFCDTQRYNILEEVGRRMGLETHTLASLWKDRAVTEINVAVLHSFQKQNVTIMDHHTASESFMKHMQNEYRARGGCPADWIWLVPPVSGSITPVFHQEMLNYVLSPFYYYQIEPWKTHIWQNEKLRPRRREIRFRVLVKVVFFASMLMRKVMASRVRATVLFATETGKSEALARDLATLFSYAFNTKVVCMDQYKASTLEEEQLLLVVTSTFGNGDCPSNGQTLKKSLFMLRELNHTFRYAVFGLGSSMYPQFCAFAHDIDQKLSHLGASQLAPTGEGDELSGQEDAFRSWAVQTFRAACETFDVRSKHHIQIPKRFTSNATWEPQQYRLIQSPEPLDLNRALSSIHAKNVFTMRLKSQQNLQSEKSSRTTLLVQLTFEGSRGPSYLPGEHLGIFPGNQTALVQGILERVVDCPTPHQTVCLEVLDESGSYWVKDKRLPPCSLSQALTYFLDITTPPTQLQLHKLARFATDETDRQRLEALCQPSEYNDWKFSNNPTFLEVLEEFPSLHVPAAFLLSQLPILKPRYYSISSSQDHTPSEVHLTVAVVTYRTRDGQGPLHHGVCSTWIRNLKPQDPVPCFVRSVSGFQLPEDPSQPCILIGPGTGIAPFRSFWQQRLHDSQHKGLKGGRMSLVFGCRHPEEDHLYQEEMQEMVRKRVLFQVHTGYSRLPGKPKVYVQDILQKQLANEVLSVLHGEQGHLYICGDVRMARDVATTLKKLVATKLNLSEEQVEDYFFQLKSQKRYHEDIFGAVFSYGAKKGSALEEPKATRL
How it was run: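 Intact-cell iNOS activity assay. BV-2 cells (4 × 10⁶) were pre-induced with LPS at 100 ng/ml for 12 h, washed twice with PBS, then replated at 2 × 10⁶ cells/well. They were incubated with various compound concentrations for a further 12 h. Supernatant NO was read by Griess reaction.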

BV-2 [5] = assay: Antiinflammatory activity in mouse BV2 cells assessed as inhibition of LPS-induced iNOS protein expression at 10 uM after 6 hrs by Western blotting

SMILES | IC50 (BV-2 [3]) [µM] | inhibition [4] | inhibition at 10 µM (BV-2 [1]) [%] | cytotoxicity [2] [%] | inhibition (BV-2 [5])
CC1(c2ccc(Cl)cc2)CC(c2ccc(Cl)cc2)=Nc2ccccc2N1 (configuration not stated) |  |  | 28.2 | 28.2 | 
CC1(c2ccccc2[N+](=O)[O-])CC(c2ccccc2[N+](=O)[O-])=Nc2ccccc2N1 (configuration not stated) | 23.2 |  | 24.9 |  | 
CC1(c2cccc(Cl)c2)CC(c2cccc(Cl)c2)=Nc2ccccc2N1 (configuration not stated) | 23.2 |  | 21.2 |  | 
CC(C)C1=Nc2ccccc2NC(C)(C(C)C)C1 (configuration not stated) | 16.6 |  | 26.3 |  | 
CC1(c2ccsc2)CC(c2ccsc2)=Nc2ccccc2N1 (configuration not stated) | 35.2 |  | 13.2 |  | 

The remaining compounds from weak to strong by IC50 (BV-2 [3]), led by results:

IC50 (BV-2 [3]) [µM] | inhibition [4] | SMILES | inhibition at 10 µM (BV-2 [1]) [%] | cytotoxicity [2] [%] | inhibition (BV-2 [5])
15.2 |  | CCC1=Nc2ccccc2NC(C)(CC)C1 (configuration not stated) | 27.4 |  | 
14.3 |  | CC1=Nc2ccccc2NC(C)(C)C1 | 28.6 |  | 
14 |  | Cc1ccc(C2=Nc3ccccc3NC(C)(c3ccc(C)cc3)C2)cc1 (configuration not stated) | 34.6 |  | 
9.4 |  | CC1(c2ccccc2)CC(c2ccccc2)=Nc2ccccc2N1 (configuration not stated) | 59.8 |  | 
7 | Active | CC1(c2cccs2)CC(c2cccs2)=Nc2ccccc2N1 (configuration not stated) | 70.3 |  | inactive
